# ChEMBL document CHEMBL1122839, “Synthesis and antidiarrheal activity of N-(aminoiminomethyl)-1H-pyrrole-1-acetamides related to guanfacine” (1985)
# “And” between values parts separate entries of the source, which are not always exact repeats. Equal values may be shown once. The source made the active and inactive calls. The calls are words filed in the database; no cut-off is given here.
# What was measured:
# Rattus norvegicus [1] = assay: Percent inhibition of caster oil induced diarrhea in rats at a dose of 10 mg/kg peroral administration after 6 hours; type: functional; details: for Inhibition: 10 mg/kg; for inhibition in vivo at 10 mg/kg: Rattus norvegicus, 6 h
# Rattus norvegicus [2] = assay: Percent inhibition of caster oil induced diarrhea in rats at a dose of 1 mg/kg peroral administration after 2 hr; type: functional; details: route oral
# Rattus norvegicus [3] = assay: Percent inhibition of caster oil induced diarrhea in rats at a dose of 30 mg/kg peroral administration after 6 hours; type: functional; details: for inhibition in vivo at 30 mg/kg: Rattus norvegicus, 6 h
# Rattus norvegicus [4] = assay: Percent inhibition of caster oil induced diarrhea in rats at a dose of 1 mg/kg peroral administration after 6 hr; type: functional; details: route oral
# Rattus norvegicus [5] = assay: Cardiovascular activity in normotensive rats after oral administration of 30 mg/kg after 2 hr; type: functional
# Summary of the method: (§1)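 Female normotensive rats with left carotid artery cannulae placed under anaesthesia. The next day they received the test substance orally in 0.5% hydroxymethylcellulose/0.9% saline (10 mL/kg), or vehicle alone. Systolic blood pressure was measured from the cannula, and heart rate from the pressure-triggered tachometer, predose and at 1, 2, 4 and 6 h. Values are means; significance was judged against predose values.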
# Rattus norvegicus [6] = assay: Percent inhibition of caster oil induced diarrhea in rats at a dose of 30 mg/kg peroral administration after 2 hours; type: functional; details: route oral
# Rattus norvegicus [7] = assay: Cardiovascular activity in normotensive rats at a dose of 30 mg/kg oral administration after 4 hr; type: functional; summary of the method: as §1
# Rattus norvegicus [8] = assay: Cardiovascular activity in normotensive rats at a dose of 30 mg/kg oral administration after 6 hr; type: functional; summary of the method: as §1
# Rattus norvegicus [9] = assay: Cardiovascular activity in normotensive rats after oral administration of 30 mg/kg after 6 hr; type: functional; summary of the method: as §1
# Rattus norvegicus [10] = assay: Cardiovascular activity in normotensive rats after oral administration of 30 mg/kg after 1 hr; type: functional
# Summary of the method: (§2)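 Female normotensive rats with left carotid artery cannulae implanted under anaesthesia; dosed orally the next day in 0.5% hydroxymethylcellulose/0.9% saline (10 mL/kg) or vehicle alone. Systolic blood pressure taken by pressure transducer before dosing and at 1, 2, 4, 6 h; heart rate from tachometer triggered by pressure signal. Mean values; significance versus predose.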
# Rattus norvegicus [11] = assay: Cardiovascular activity in normotensive rats at a dose of 30 mg/kg oral administration after 1 hr; type: functional; summary of the method: as §1
# Rattus norvegicus [12] = assay: Cardiovascular activity in normotensive rats at a dose of 30 mg/kg oral administration after 2 hr; type: functional; summary of the method: as §1
# Rattus norvegicus [13] = assay: Cardiovascular activity in normotensive rats after oral administration of 30 mg/kg after 4 hr; type: functional; summary of the method: as §1
# Rattus norvegicus [14] = assay: Percent inhibition of caster oil induced diarrhea in rats at a dose of 10 mg/kg peroral administration after 2 hours; type: functional; details: route oral
# Rattus norvegicus [15] = assay: Percent inhibition of caster oil induced diarrhea in rats at a dose of 1 mg/kg peroral administration after 2 hours; NS=Not significant; type: functional, organism-based; design: dose 1 mg/kg
# Rattus norvegicus [16] = assay: Percent inhibition of caster oil induced diarrhea in rats at a dose of 1 mg/kg peroral administration after 6 hr; NS=Not significant; type: functional, organism-based; design: dose 1 mg/kg
# Rattus norvegicus [17] = assay: Percent inhibition of caster oil induced diarrhea in rats at a dose of 3 mg/kg peroral administration after 6 hr; NS=Not significant; type: functional, organism-based; design: dose 3 mg/kg
# Rattus norvegicus [18] = assay: The compound was tested for cardiovascular activity in normotensive rats after oral administration of 30 mg/kg after 1 hr; type: functional, Heart; summary of the method: as §1
# Rattus norvegicus [19] = assay: Percent inhibition of caster oil induced diarrhea in rats at a dose of 3 mg/kg peroral administration after 2 hours; type: functional; details: route oral
# Rattus norvegicus [20] = assay: Percent inhibition of caster oil induced diarrhea in rats at a dose of 1 mg/kg peroral administration after 2 hours; type: functional; details: route oral
# Rattus norvegicus [21] = assay: Percent inhibition of caster oil induced diarrhea in rats at a dose of 30 mg/kg peroral administration after 2 hours; NS=Not significant; type: functional, organism-based; design: dose 30 mg/kg
# Rattus norvegicus [22] = assay: Percent inhibition of caster oil induced diarrhea in rats at a dose of 30 mg/kg peroral administration after 6 hours; NS=Not significant; type: functional, organism-based; design: dose 30 mg/kg
# Rattus norvegicus [23] = assay: Percent inhibition of caster oil induced diarrhea in rats at a dose of 3 mg/kg peroral administration after 2 hr; type: functional; details: route oral
# Summary of the method: (§3)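 Male rats housed singly on wide-mesh grids, food-deprived overnight, water free; groups of six dosed orally in 0.3% hydroxymethylcellulose/0.9% saline (10 mL/kg) or vehicle. Castor oil 1 mL orally 1 h later. Feces collected on preweighed papers and weighed at 2 and 6 h after castor oil; output expressed as percentage of vehicle group.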
# Rattus norvegicus [24] = assay: Cardiovascular activity in normotensive rats after oral administration of 30 mg/kg aof the compound after 1 hr; type: functional; summary of the method: as §2
# Rattus norvegicus [25] = assay: Percent inhibition of caster oil induced diarrhea in rats at a dose of 3 mg/kg peroral administration after 6 hr; type: functional; details: route oral; summary of the method: as §3
# Rattus norvegicus [26] = assay: Percent inhibition of caster oil induced diarrhea in rats after 2 hours at 1 mg/kg of dose after peroral administration; NS=Not significant; type: functional, organism-based; design: dose 1 mg/kg
# Rattus norvegicus [27] = assay: Percent inhibition of caster oil induced diarrhea in rats after 6 hours at 3 mg/kg of dose after peroral administration; NS=Not significant; type: functional, organism-based; design: dose 3 mg/kg
# Rattus norvegicus [28] = assay: Percent inhibition of caster oil induced diarrhea in rats after 6 hours at 1 mg/kg of dose after peroral administration; NS=Not significant; type: functional, organism-based; design: dose 1 mg/kg
# Rattus norvegicus [29] = assay: Percent inhibition of caster oil induced diarrhea in rats after 2 hours at 3 mg/kg of dose after peroral administration; type: functional; details: route oral
# Rattus norvegicus [30] = assay: Percent inhibition of caster oil induced diarrhea in rats at a dose of 3 mg/kg peroral administration after 6 hours; NS=Not significant; type: functional, organism-based; design: dose 3 mg/kg
# Rattus norvegicus [31] = assay: Percent inhibition of caster oil induced diarrhea in rats at a dose of 1 mg/kg peroral administration after 6 hours; NS=Not significant; type: functional, organism-based; design: dose 1 mg/kg
structure (smiles),measurement,setting,value
CC1C=C[C@@H](C)N1CC(=O)N=C(N)N.Cl.Cl (stereo in doubt; 11),Inhibition,Rattus norvegicus [1]; route oral,45%
same,inhibition in vivo at 1 mg/kg,Rattus norvegicus [2],100%
same,Inhibition,"Rattus norvegicus [3]; route oral, 30 mg/kg",100%
same,inhibition in vivo at 1 mg/kg,Rattus norvegicus [4],46%
Cc1ccc(C)n1CC(=O)N=C(N)N.Cl,Inhibition,Rattus norvegicus [1]; route oral,75% and 97%
same,Systolic blood pressure,Rattus norvegicus [5],159 mmHg
same,inhibition in vivo at 30 mg/kg,Rattus norvegicus [6],96%
same,Heart rate,Rattus norvegicus [7],218 beats min-1
same,inhibition in vivo at 30 mg/kg,Rattus norvegicus [3]; po,96%
same,Heart rate,Rattus norvegicus [8],242 beats min-1
same,Systolic blood pressure,Rattus norvegicus [9],138 mmHg
same,Systolic blood pressure,Rattus norvegicus [10],193 mmHg
same,Heart rate,Rattus norvegicus [11],175 beats min-1
same,Heart rate,Rattus norvegicus [12],218 beats min-1
same,Systolic blood pressure,Rattus norvegicus [13],163 mmHg
same,inhibition in vivo at 10 mg/kg,Rattus norvegicus [14],100%
CC1C=C[C@@H](C)N1CC(=O)N=C(N)N (stereo in doubt; 10),inhibition,Rattus norvegicus [15],inactive
same,inhibition,Rattus norvegicus [16],inactive
same,inhibition,Rattus norvegicus [17],inactive
CC1C=C[C@@H](C)N1CC(=O)N=C(N)N.Cl.Cl (stereo in doubt; 2),Inhibition,Rattus norvegicus [1]; route oral,86%
same,Heart rate,Rattus norvegicus [5],373 beats min-1
same,Systolic blood pressure,Rattus norvegicus [5],137 mmHg
same,Heart rate,Rattus norvegicus [18],395 beats min-1
same,inhibition in vivo at 30 mg/kg,Rattus norvegicus [6],100%
same,inhibition in vivo at 30 mg/kg,Rattus norvegicus [3]; po,99%
same,inhibition in vivo at 3 mg/kg,Rattus norvegicus [19],100%
same,Heart rate,Rattus norvegicus [9],443 beats min-1
same,Systolic blood pressure,Rattus norvegicus [9],134 mmHg
same,Systolic blood pressure,Rattus norvegicus [10],133 mmHg
same,inhibition in vivo at 1 mg/kg,Rattus norvegicus [20],92%
same,Heart rate,Rattus norvegicus [13],418 beats min-1
same,Systolic blood pressure,Rattus norvegicus [13],133 mmHg
same,inhibition in vivo at 10 mg/kg,Rattus norvegicus [14],100%
CC1C=C[C@@H](C)N1CC(=O)N=C(N)N.Cl.Cl (stereo in doubt; 10),Inhibition,Rattus norvegicus [1]; route oral,52%
same,inhibition in vivo at 3 mg/kg,Rattus norvegicus [19],100%
CC1C=C[C@@H](C)N1C(C)C(=O)N=C(N)N (stereo partly specified),inhibition,Rattus norvegicus [21],inactive
same,inhibition,Rattus norvegicus [22],inactive
CC1C=C[C@@H](C)N1C(=O)C(=O)N=C(N)N (stereo partly specified),inhibition,Rattus norvegicus [21],inactive
same,inhibition,Rattus norvegicus [22],inactive
C/N=C(\N)NC(=O)CN1C(C)C=C[C@H]1C (stereo partly specified),inhibition in vivo at 30 mg/kg,Rattus norvegicus [6],88%
same,inhibition,Rattus norvegicus [22],inactive
CC1C=C[C@@H](C)N1CC(=O)NC1=NCCN1 (stereo partly specified),inhibition in vivo at 30 mg/kg,Rattus norvegicus [6],35%
same,inhibition,Rattus norvegicus [22],inactive
CN(C)C(=O)C(CCN1CCC(O)(c2ccc(Cl)cc2)CC1)(c1ccccc1)c1ccccc1 [LOPERAMIDE],inhibition in vivo at 10 mg/kg,Rattus norvegicus [1]; route oral,99%
same,Heart rate,Rattus norvegicus [5],290 beats min-1
same,Systolic blood pressure,Rattus norvegicus [5],117 mmHg
same,inhibition in vivo at 3 mg/kg,Rattus norvegicus [23],96%
same,inhibition in vivo at 30 mg/kg,Rattus norvegicus [6],98%
same,inhibition in vivo at 30 mg/kg,Rattus norvegicus [3]; route oral,97%
same,Systolic blood pressure,Rattus norvegicus [24],119 mmHg
same,inhibition in vivo at 3 mg/kg,Rattus norvegicus [25],77%
same,Heart rate,Rattus norvegicus [9],360 beats min-1
same,Systolic blood pressure,Rattus norvegicus [9],125 mmHg
same,Heart rate,Rattus norvegicus [10],278 beats min-1
same,Heart rate,Rattus norvegicus [13],324 beats min-1
same,Systolic blood pressure,Rattus norvegicus [13],124 mmHg
same,inhibition in vivo at 10 mg/kg,Rattus norvegicus [14],100%
CNC(=N)NC(=O)Nc1c(C)cccc1C [LIDAMIDINE],inhibition,Rattus norvegicus [26],inactive
same,inhibition in vivo at 10 mg/kg,Rattus norvegicus [1]; po,68%
same,Heart rate,Rattus norvegicus [5],241 beats min-1
same,Systolic blood pressure,Rattus norvegicus [5],132 mmHg
same,inhibition,Rattus norvegicus [27],inactive
same,inhibition,Rattus norvegicus [28],inactive
same,inhibition in vivo at 3 mg/kg,Rattus norvegicus [29],100%
same,inhibition in vivo at 30 mg/kg,Rattus norvegicus [6],100%
same,inhibition in vivo at 30 mg/kg,Rattus norvegicus [3]; po,100%
same,Heart rate,Rattus norvegicus [9],298 beats min-1
same,Systolic blood pressure,Rattus norvegicus [9],131 mmHg
same,Heart rate,Rattus norvegicus [10],263 beats min-1
same,Systolic blood pressure,Rattus norvegicus [10],123 mmHg
same,Heart rate,Rattus norvegicus [13],261 beats min-1
same,Systolic blood pressure,Rattus norvegicus [13],126 mmHg
same,inhibition in vivo at 10 mg/kg,Rattus norvegicus [14],100%
CC1C=C[C@@H](C)N1CCN=C(N)N (stereo partly specified),inhibition,Rattus norvegicus [21],inactive
same,inhibition,Rattus norvegicus [22],inactive
CC1C=C[C@@H](C)N1CCC(=O)N=C(N)N (stereo partly specified),inhibition,Rattus norvegicus [21],inactive
same,inhibition,Rattus norvegicus [22],inactive
CC1CC[C@@H](C)N1CC(=O)N=C(N)N (stereo partly specified),inhibition,Rattus norvegicus [21],inactive
same,inhibition,Rattus norvegicus [22],inactive
CC1C=C[C@@H](C)N1CC(=O)N=C(N)N (stereo in doubt; 2),inhibition,Rattus norvegicus [30],Not siginificant
same,inhibition,Rattus norvegicus [31],inactive
